# pIC50: −log10 of the molar value.
# Molecular target: T1, Ephrin type-B receptor 4 (Homo sapiens, UniProt P54760)
# T1 sequence (P54760 whole entry): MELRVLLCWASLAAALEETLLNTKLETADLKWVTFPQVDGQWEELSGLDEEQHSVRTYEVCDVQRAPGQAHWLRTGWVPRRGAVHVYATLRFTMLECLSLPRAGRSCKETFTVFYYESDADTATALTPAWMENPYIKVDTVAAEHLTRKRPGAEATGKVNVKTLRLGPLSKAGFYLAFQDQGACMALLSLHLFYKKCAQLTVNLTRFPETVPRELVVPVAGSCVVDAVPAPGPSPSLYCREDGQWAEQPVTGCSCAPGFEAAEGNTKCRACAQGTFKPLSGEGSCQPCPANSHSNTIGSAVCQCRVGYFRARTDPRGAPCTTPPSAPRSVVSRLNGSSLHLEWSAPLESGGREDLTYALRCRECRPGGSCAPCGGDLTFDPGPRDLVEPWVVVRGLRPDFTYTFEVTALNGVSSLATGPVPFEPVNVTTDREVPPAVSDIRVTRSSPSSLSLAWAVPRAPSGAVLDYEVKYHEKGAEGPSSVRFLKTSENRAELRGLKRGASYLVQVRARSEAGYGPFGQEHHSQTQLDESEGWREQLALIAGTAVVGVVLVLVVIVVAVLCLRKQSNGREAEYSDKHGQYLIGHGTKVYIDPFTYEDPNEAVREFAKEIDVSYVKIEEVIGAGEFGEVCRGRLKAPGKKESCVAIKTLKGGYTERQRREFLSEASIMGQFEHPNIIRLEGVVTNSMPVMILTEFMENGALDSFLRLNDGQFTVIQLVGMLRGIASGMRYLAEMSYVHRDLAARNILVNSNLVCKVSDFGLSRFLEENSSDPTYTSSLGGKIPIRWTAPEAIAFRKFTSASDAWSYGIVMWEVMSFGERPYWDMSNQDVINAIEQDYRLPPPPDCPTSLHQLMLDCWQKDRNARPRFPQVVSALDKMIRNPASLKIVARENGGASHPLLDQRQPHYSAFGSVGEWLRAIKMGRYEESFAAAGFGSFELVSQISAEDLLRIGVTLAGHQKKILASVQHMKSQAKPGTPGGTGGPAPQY
# Assay: Inhibition of EphB4 assessed as blockade of synthetic substrate phosphorylation by FRET assay
row,pIC50,Compound
1,5.80,CCCCn1c(-c2ccccc2O)cn2c3c(=O)[nH]c(=O)n(C)c3nc12
2,6.43,COc1ccccc1-n1c(-c2cccc(O)c2)cn2c3c(=O)[nH]c(=O)n(C)c3nc12
3,< 4.70,COc1ccccc1-n1c(-c2ccc(C(=O)O)cc2)cn2c3c(=O)[nH]c(=O)n(C)c3nc12
4,< 4.70,COc1ccccc1-n1c(-c2ccc3c(c2)OCO3)cn2c3c(=O)[nH]c(=O)n(C)c3nc12
5,< 5.00,CCCCn1c(-c2ccccc2OC)cn2c3c(=O)[nH]c(=O)n(C)c3nc12
6,6.25,CCCCn1c(-c2ccc(O)cc2)cn2c3c(=O)[nH]c(=O)n(C)c3nc12
7,6.16,CCCCn1c(-c2cccc(O)c2)cn2c3c(=O)[nH]c(=O)n(C)c3nc12
8,< 5.00,CCCCn1c(-c2ccc(OC)cc2)cn2c3c(=O)[nH]c(=O)n(C)c3nc12

# Second part, the compound before the results:
row,Compound,pIC50
1,COc1ccccc1-n1c(-c2ccc([N+](=O)[O-])cc2)cn2c3c(=O)[nH]c(=O)n(C)c3nc12,< 4.70
2,COc1ccccc1-n1c(-c2ccc(F)cc2)cn2c3c(=O)[nH]c(=O)n(Cc4ccccc4)c3nc12,< 5.00
3,COc1ccccc1-n1c(-c2ccc(C#N)cc2)cn2c3c(=O)[nH]c(=O)n(C)c3nc12,< 4.70
4,COc1ccccc1-n1c(-c2ccccc2)cn2c3c(=O)[nH]c(=O)n(Cc4ccccc4)c3nc12,< 5.00
5,COc1ccccc1-n1c(-c2cccc(O)c2C)cn2c3c(=O)[nH]c(=O)n(C)c3nc12,5.92
6,COc1ccccc1-n1c(-c2cccc(C)c2)cn2c3c(=O)[nH]c(=O)n(C)c3nc12,< 5.00
7,COc1ccccc1-n1c(-c2ccc(O)cc2C)cn2c3c(=O)[nH]c(=O)n(C)c3nc12,6.63
8,COc1ccccc1-n1c(-c2ccc(F)cc2)cn2c3c(=O)[nH]c(=O)[nH]c3nc12,5.27

# Molecular target: T2, Ephrin type-B receptor 4 (Homo sapiens) (UniProt P54760)
# T2 sequence (whole entry): T1 sequence (P54760 whole entry)
# Assay: Inhibition of EphB4 assessed as blockade of synthetic substrate phosphorylation at 10 uM by FRET assay
# Set-up: scale not given: the % may be the effect or the level left
# Method in brief: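 Z'-LYTE FRET kinase assay with Tyr 1 peptide substrate. Final EphB4 25 ng/μL, ATP 125 μM (near Km), 30 °C for 2 h. Excitation 400 nm, emission at 445 and 520 nm, read as fluorescence progress curves. Inhibition of substrate phosphorylation was measured.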
row,Activity,Compound
1,36%,CCCCn1c(-c2cccc(OC)c2)cn2c3c(=O)[nH]c(=O)n(C)c3nc12
2,64%,COc1ccccc1-n1c(-c2ccccc2O)cn2c3c(=O)[nH]c(=O)n(C)c3nc12
3,30%,COc1ccccc1-n1c(-c2cccc3c2OCO3)cn2c3c(=O)[nH]c(=O)n(C)c3nc12
4,37%,CCCCn1c(-c2cccc(C)c2)cn2c3c(=O)[nH]c(=O)n(C)c3nc12
5,42%,Cn1c(=O)[nH]c(=O)c2c1nc1n(CCCCO)c(-c3ccc4c(c3)OCO4)cn21
6,59%,COc1ccccc1-n1c(-c2ccc(O)cc2)cn2c3c(=O)[nH]c(=O)n(C)c3nc12
7,38%,CCCCn1c(-c2ccc(C)cc2)cn2c3c(=O)[nH]c(=O)n(C)c3nc12

# Molecular target: T1, Ephrin type-B receptor 4
# Assay: Inhibition of EphB4 by [gamma33-P]ATP based assay
row,Compound,pIC50
1,COc1ccccc1-n1c(-c2cccc(O)c2)cn2c3c(=O)[nH]c(=O)n(C)c3nc12,6.67
2,Cn1c(=O)[nH]c(=O)c2c1nc1n(CCCCO)c(-c3ccccc3)cn21,5.25

# Reference: ChEMBL document CHEMBL1154183, “Structure-based optimization of potent and selective inhibitors of the tyrosine kinase erythropoietin producing human hepatocellular carcinoma receptor B4 (EphB4)” (J Med Chem, 2009)
